# Several values for one entry are separate records, joined by “and”; a condition that tells them apart may be missing. Identical values can stand only once. Like-named read-outs stand apart in the source and are kept apart here. Peptide text beside a SMILES is read from it. * marks the point of attachment. Cbz = O=C(OCc1ccccc1)*
# How the values were obtained:
# [1] = biological target: T1, 20S proteasome (Homo sapiens, UniProt P28074); experiment: 20S proteasome activity in xenograft tumors, enzymatic assay; format: in vivo
# T1 sequence (P28074 60-263): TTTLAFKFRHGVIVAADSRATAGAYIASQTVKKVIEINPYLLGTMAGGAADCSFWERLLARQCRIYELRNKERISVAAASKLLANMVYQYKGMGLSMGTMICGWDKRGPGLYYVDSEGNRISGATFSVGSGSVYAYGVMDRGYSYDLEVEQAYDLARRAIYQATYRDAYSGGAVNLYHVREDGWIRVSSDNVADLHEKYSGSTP
# In short: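 CWR22 human prostate tumor fragments were implanted subcutaneously by trocar in the flank of male CB-17 SCID mice aged 5–8 weeks. Tumor-bearing mice received an IV dose of the test compound. At 4 h, tumors were collected and 20S proteasome activity was measured by an enzymatic assay. Inhibition is expressed as a mean percentage relative to vehicle-treated controls.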
# [2] = tested on: mouse xenograft models of human MM; settings: cited from earlier work
# [3] = cited from earlier work; for maximal plasma concentration: humans, 800 mg EGCG supplements
# [4] = tested on: CWR22 human prostate xenograft tumors; experiment: In vivo antitumor activity; design: species or system mice
# In short: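 Male CB-17 SCID mice aged 5–8 weeks implanted SC in the flank (trocar) with CWR22 fragments; randomised at 150–250 mm3 (n = 9/group). EGCG 50 mg/kg IV or SC BIW for 7 doses; ascorbic acid 40 or 500 mg/kg PO QD for 22 days; vehicle 0.9% saline. Calipers BIW; volume = 0.5 × length × width². TGI from mean volumes versus control on day 22 or 25.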
# [5] = tested on: RPMI-8226 cells; experiment: Bortezomib–EGCG combination matrix, ATP luminescence cell viability; format: cell-based, human
# [6] = tested on: MM cell lines; settings: 10 nM bortezomib, several MM cell lines; cited from earlier work
# [7] = Pharmacokinetics of EGCG in mice; format: in vivo; settings: for Cmax: read-out: mean Cmax
# In short: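 Naïve female nude or male CB-17 SCID mice aged 5–8 weeks given EGCG in 0.9% saline: PO 50, IV 50 and 100, or SC 50 mg/kg. Cardiac blood taken under CO2 from 5 min to 48 h; EDTA plasma stabilised 1:1 with ascorbic acid/EDTA, stored at −80°C, assayed by LC/MS/MS. Concentrations at bortezomib dosing times projected from these profiles.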
# [8] = biological target: T2, 20S proteasome (Mus musculus, UniProt O55234); experiment: 20S proteasome activity in blood, enzymatic assay; format: in vivo, mice; settings: for inhibition at 0.8 mg/kg: mouse
# T2 sequence (O55234 60-264): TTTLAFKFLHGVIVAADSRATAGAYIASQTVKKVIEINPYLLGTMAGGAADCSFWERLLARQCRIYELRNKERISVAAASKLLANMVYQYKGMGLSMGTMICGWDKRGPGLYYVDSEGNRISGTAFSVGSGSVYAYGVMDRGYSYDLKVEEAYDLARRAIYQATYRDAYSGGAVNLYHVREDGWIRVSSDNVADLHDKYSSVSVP
# In short: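 20S proteasome activity in blood measured by an enzymatic assay on samples taken 4 h after dosing. Schedules were bortezomib 0.8 mg/kg IV, EGCG 50 mg/kg IV alone, EGCG 50 mg/kg IV then bortezomib 2 min later, or EGCG 50 mg/kg SC then bortezomib 30 or 60 min later. Inhibition expressed relative to vehicle controls.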
# [9] = tested on: phospho-β-catenin (Ser33/Ser37/Thr41), GADD34 and ATF3; experiment: Western blot of xenograft tumors for proteasome substrate and ER stress markers; format: in vivo, human; settings: 4 h
# In short: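 CWR22 xenograft tumours harvested 4 h after dosing with bortezomib 0.8 mg/kg IV, EGCG 50 mg/kg IV, or EGCG (IV, then bortezomib 2 min later; SC, then bortezomib 30 or 60 min later). Western blots probed for phospho-β-catenin (Ser33/Ser37/Thr41), GADD34 and ATF3, compared with vehicle controls.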
# [10] = cited from earlier work
# [11] = tested on: glioblastoma cell line; settings: 20 μM EGCG, 20 nM bortezomib; cited from earlier work
# [12] = cited from earlier work; remark: listed apart in the source
# [13] = human plasma, within an hour post-dose; cited from earlier work
# [14] = tested on: RPMI8226 cells; settings: cited from earlier work
# [15] = Pharmacokinetics of ascorbic acid; format: in vivo, mice; settings: for Cmax / Tmax: male, CB-17 SCID, mouse, po
# In short: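 Male CB-17 SCID mice bearing CWR22 tumours (naïve mice also sampled) given ascorbic acid 40 or 500 mg/kg PO in 0.9% saline. Cardiac blood taken at 0.5–6 h into lithium heparin; plasma stabilised 1:1 with 10% metaphosphoric acid, stored at −80°C. LC/MS/MS in negative ion MRM mode (m/z 175.0/114.8).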
# [16] = humans, oral dose of 1,250 mg; cited from earlier work
# [17] = iv, read-out: mean 20S proteasome inhibition
compound,measurement,setting,value
"O=C(O[C@@H]1Cc2c(O)cc(O)cc2O[C@@H]1c1cc(O)c(O)c(O)c1)c1cc(O)c(O)c(O)c1 [EGCG, epigallocatechin gallate]",inhibition of proteasome activity compared with vehicle controls,"[1]; tumor, EGCG 50 mg/kg IV alone, 4 h (Fig. 4a)",No inhibition
same,effect on the antitumor effects of bortezomib,"[2]; oral EGCG 25 or 50 mg/kg, bortezomib i.p. 0.5 mg/kg",inhibits the antitumor effects
same,EGCG concentration measured clinically,[3]; humans taking EGCG supplements,0.6 to 3 µM
same,maximal plasma concentration,[3]; taken after fasting,"approximately 3 μM and 1,522 ng/ml"
same,maximal plasma concentration,[3]; taken with food,approximately 0.6 μM and 294 ng/ml
same,TGI,[4]; EGCG 50 mg/kg IV BIW alone,−15.3%
same,TGI,[4]; EGCG 50 mg/kg SC BIW single agent,3.6%
same,antagonism of 40 nM bortezomib,[5]; EGCG 3.8 μM,no antagonism
same,cytotoxicity of EGCG on its own,[5]; EGCG 100 μM,cytotoxic
same,impact on the cytotoxicity of bortezomib,[5]; EGCG concentrations of up to 0.4 μM,no impact
same,EGCG concentration required for a substantial shift in the potency of bortezomib,[5]; RPMI8226 cell viability,> 1000 nM
same,EGCG concentrations that antagonized the cytotoxic effect of bortezomib,[6],≥ 2.5 µM
same,Projected plasma concentration of EGCG at the time of bortezomib dosing,"[7]; 50 mg/kg IV EGCG, 2 min interval",224 µM
same,Projected plasma concentration of EGCG at the time of bortezomib dosing,"[7]; 50 mg/kg SC EGCG, 30 min interval",11 to 16 µM
same,Projected plasma concentration of EGCG at the time of bortezomib dosing,"[7]; 50 mg/kg SC EGCG, 60 min interval",4 to 8 µM
same,time plasma concentration remained higher than 3 μM,[7]; IV and SC dosing at 50 mg/kg,~2 h
same,maximal EGCG concentration,[7]; SC 50 mg/kg,> 25 µM
same,EGCG plasma concentration,"[7]; SC 50 mg/kg, 30 min post-dose, first study",16.2 µM
same,EGCG plasma concentration,"[7]; SC 50 mg/kg, 30 min post-dose, second study",11.3 µM
same,EGCG plasma concentration,"[7]; SC 50 mg/kg, 1 h post-dose, first study",8.4 µM
same,EGCG plasma concentration,"[7]; SC 50 mg/kg, 1 h post-dose, second study",3.9 µM
same,EGCG plasma concentration,"[7]; SC 50 mg/kg, 2 h post-dose, first study",2.8 µM
same,EGCG plasma concentration,"[7]; SC 50 mg/kg, 2 h post-dose, second study",2.5 µM
same,mean plasma Tmax,"[7]; SC 50 mg/kg, naïve male CB17 SCID mice, both studies",0.083 h
same,plasma levels of EGCG,"[7]; after IV dosing (50 and 100 mg/kg), within 30 min of dosing",< 20 µM
same,maximal plasma concentration,[7]; oral dosing 50 mg/kg,< 0.1 µM
same,Cmax,"[7]; SC 50 mg/kg, naïve male CB17 SCID mice, first study",33.7 µM
same,Cmax,"[7]; SC 50 mg/kg, naïve male CB17 SCID mice, second study",26 µM
same,mean plasma Tmax,"[7]; single oral dose 50 mg/kg, naïve female nude mice",0.5 h
same,inhibition of proteasome activity compared with vehicle controls,"[8]; blood, EGCG 50 mg/kg IV alone, 4 h (Fig. 4a)",No inhibition
same,"levels of phospho-β-catenin, GADD34, and ATF3",[9]; EGCG 50 mg/kg IV on its own,does not change levels
same,plasma concentration,"[10]; 50 mg/kg EGCG administered intragastrically, at 50 min",approximately 60 nM
same,maximal plasma concentrations,"[10]; mice, oral dosing of 50 and 80 mg/kg",0.06 to 0.28 µM
same,effect on proteasome inhibition by bortezomib,[11],blocked proteasome inhibition
"CC(C)C[C@H](NC(=O)[C@H](Cc1ccccc1)NC(=O)c1cnccn1)B(O)O [bortezomib, reference compound]",inhibition at 0.8 mg/kg,[1]; [17],52%
same,effect of EGCG on the proteasome inhibitor,[12],antagonizes
same,TGI,"[4]; bortezomib 0.8 mg/kg IV BIW alone, vitamin C study (Fig. 5b)",62.8%
same,TGI,"[4]; bortezomib 0.8 mg/kg IV BIW single agent, across EGCG studies, versus control",53.9–58.9%
same,increase in the IC50 of bortezomib,[5]; 3.8 μM EGCG versus no EGCG,2.5 fold
same,IC50,"[5]; read-out: Btz IC50, RPMI-8226 cells, 48 h, EGCG 425 nM (0.4 μM)",7 nM
same,inhibition at 0.8 mg/kg,[8]; [17],44%
same,inhibition at 0.8 mg/kg,[8]; read-out: mean proteasome inhibition,59%
same,"levels of phospho-β-catenin, GADD34, and ATF3 compared with vehicle controls",[9]; bortezomib 0.8 mg/kg IV,elevated levels
same,drop of plasma concentrations,[13],more than 10 fold
O=C1O[C@H]([C@@H](O)CO)C(O)=C1O [ascorbic acid],effect on the antitumor effects of bortezomib,"[2]; oral vitamin C 40 mg/kg/day, bortezomib IV 0.1 mg/kg",inhibits the antitumor effects
same,antagonism of the activity of bortezomib,"[14]; 30 μM ascorbic acid, 5 and 10 nM bortezomib",partially antagonized
same,antagonism of the activity of bortezomib,"[14]; 250 μM ascorbic acid, 5–10 nM bortezomib",nearly complete antagonism
same,Cmax,"[15]; plasma, 40 mg/kg",72.8 µM
same,Tmax,"[15]; plasma, 40 mg/kg",4 h
same,Cmax,"[15]; plasma, 500 mg/kg",193 µM
same,Tmax,"[15]; plasma, 500 mg/kg",2 h
same,time elevated plasma level above endogenous is maintained,[15]; oral dosing 40 and 500 mg/kg,at least 6 h
same,levels of endogenous ascorbic acid,"[15]; plasma, naïve or CWR22 tumor-bearing male CB-17 SCID mice",48.3 to 59.2 µM
same,TGI,[4]; ascorbic acid 40 mg/kg PO QD alone,−24.4%
same,TGI,[4]; ascorbic acid 500 mg/kg PO QD alone,−15.5%
same,maximal concentrations,[16],approximately 150 μM
CC(C)C[C@H](NC(=O)[C@H](CC(C)C)NC(=O)[C@H](CC(C)C)NC(=O)OCc1ccccc1)B(O)O [MG-262],effect of EGCG on the proteasome inhibitor,[12],antagonizes
Cc1c(O)cccc1C(=O)N[C@@H](CSc1ccccc1)[C@H](O)CN1C[C@H]2CCCC[C@H]2C[C@H]1C(=O)NC(C)(C)C [nelfinavir],effect of EGCG on the proteasome inhibitor,[12],has no effect
CC(C)C[C@@H](C=O)NC(=O)[C@H](CC(C)C)NC(=O)[C@H](CC(C)C)NC(=O)OCc1ccccc1 [MG-132] (Cbz-Leu-Leu-Leu-aldehyde),effect of EGCG on the proteasome inhibitor,[12],has no effect
